# Assay results from ChEMBL document CHEMBL3112446, “Discovery and optimization of a new class of pyruvate kinase inhibitors as potential therapeutics for the treatment of methicillin-resistant Staphylococcus aureus infections” (Bioorg Med Chem, 2014).
# Calls of active or inactive are those of the source. The rule behind the calls is not given here.
# Columns and labels:
# [1] = system: Staphylococcus aureus; assay: Antibacterial activity against Staphylococcus aureus ATCC 29213 by two fold serial dilution method in presence of efflux inhibitor verapamil; format: functional
# Summary of the method: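 S. aureus ATCC29213, 96-well twofold broth microdilution in CAMHB with verapamil 200 mg/L (sub-inhibitory) versus plain CAMHB. Incubated 18–24 h at 37 °C, OD600 read, compound-plus-medium background subtracted. MIC is the lowest concentration giving complete growth inhibition relative to compound-free wells.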
# [2] = system: Staphylococcus aureus; assay: Bacteriostatic activity against Staphylococcus aureus harboring LAC Dpyk::ErmR mutant in TSB-G+P medium at 1.6 uM after 8 to 24 hrs; format: functional, organism-based
# Summary of the method: (§1)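 S. aureus LAC pyk::ErmR (pyk replaced by an ErmR cassette) and WT overnight cultures were washed twice in PBS and diluted to OD600 0.1 (~2.5 × 10^7 cfu/ml). Media were pre-warmed (37 °C) BHI or TSB without glucose plus 1% sodium pyruvate (TSB-G+P), ±1.6 µM inhibitor. Cultures grew at 37 °C, 250 rpm. Viable counts were taken by dilution plating on glucose-free TSA plus 1% pyruvate at 0, 8 and 24 h.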
# [3] = Inhibition of methicillin-resistant Staphylococcus aureus pyruvate kinase; details: read-out: IC50
# Summary of the method: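 His-tagged MRSA PK. Compounds diluted in 100% DMSO. IC50 calculated from a triplicate 15-point titration.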
# [4] = system: Staphylococcus aureus; assay: Bactericidal activity against Staphylococcus aureus harboring LAC Dpyk::ErmR mutant at 1.6 uM after 8 to 24 hrs; format: functional, organism-based; summary of the method: as §1
# [5] = system: Staphylococcus aureus; assay: Bacteriostatic activity against wild type Staphylococcus aureus at 1.6 uM after 8 to 24 hrs; format: functional, organism-based
# Summary of the method: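 Washed overnight cultures were diluted to OD600 = 0.1 (~2.5 × 10^7 cfu/ml) in pre-warmed medium, either BHI or glucose-free TSB with 1% sodium pyruvate, ±1.6 µM compound. Grown at 37 °C with shaking at 250 rpm. Viable counts by dilution plating on glucose-free TSA with 1% pyruvate at 0, 8 and 24 h.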
# [6] = system: Staphylococcus aureus; assay: Bacteriostatic activity against Staphylococcus aureus harboring LAC Dpyk::ErmR mutant in Brain-Heart infusion broth medium at 1.6 uM after 8 to 24 hrs; format: functional, organism-based; summary of the method: as §1
# [7] = system: Staphylococcus aureus; assay: Antibacterial activity against methicillin-resistant Staphylococcus aureus MW2 by two fold serial dilution method; format: functional
# [8] = system: Staphylococcus aureus; assay: Antibacterial activity against Staphylococcus aureus […]; format: functional
# [9] = system: Staphylococcus aureus; assay: Antibacterial activity against Staphylococcus aureus MRSA252; format: functional
Structure (SMILES),MIC [1] [µg/mL],Activity [2],IC50 [3] [nM],Activity [4],Activity [5],Activity [6],MIC [7] [µg/mL],MIC [8] [µg/mL],MIC [9] [µg/mL]
Clc1ccc2[nH]c(-c3cc4ccc(Br)cc4[nH]3)cc2c1,0.5,inactive,2,inactive,Active,Active,0.5,–,–
"O=C1NC[C@@H](c2c[nH]c3cc(Br)ccc23)N[C@H]1c1c[nH]c2cc(Br)ccc12 (relative stereo) [CIS-3,4-DIHYDROHAMACANTHIN B]",–,–,16,–,–,–,–,12.5,12.5
